# According to ChEMBL document CHEMBL5678802, “Small-molecule p21-activated kinase inhibitor PF-3758309 is a potent inhibitor of oncogenic signaling and tumor growth” (Proc Natl Acad Sci U S A, 2010):
# pIC50, pKi: −log10 of the molar value. Calls of active or inactive are those of the source. No cut-off for these calls is given here.
# Experiments:
# HCT-116 [1] = experiment: Antiproliferative activity against human HCT-116 cells assessed as inhibition of cell proliferation incubated for 3 days by CellTiter-Glo Luminescent Cell Viability Assay; format: functional, cell-based; conditions: HCT-116, 72 h
# In short: (§1)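 Cancer cell lines seeded in 384-well plates on day 1; compound added on day 2 and left for 3 days. On day 5 all medium was aspirated, and viable cells were quantified by CellTiter-Glo luminescence, which measures cellular ATP. Dose-dependent effects on proliferation were determined.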
# NCI-H716 = experiment: Antiproliferative activity against human NCI-H716 cells assessed as inhibition of cell proliferation incubated for 3 days by CellTiter-Glo Luminescent Cell Viability Assay; format: functional, cell-based; conditions: NCI-H716, 72 h
# In short: (§2)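 Cells of each line were plated in 384-well plates on day 1 and exposed to compound from day 2 for 3 days. On day 5 all medium was aspirated. Viable cell number was read by CellTiter-Glo luminescence, which quantifies cellular ATP.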
# NCI-H526 = experiment: Antiproliferative activity against human NCI-H526 cells assessed as inhibition of cell proliferation incubated for 3 days by CellTiter-Glo Luminescent Cell Viability Assay; format: functional, cell-based; conditions: NCI-H526, 72 h; in short: as §2
# NCI-H2347 = experiment: Antiproliferative activity against human NCI-H2347 cells assessed as inhibition of cell proliferation incubated for 3 days by CellTiter-Glo Luminescent Cell Viability Assay; format: functional, cell-based; conditions: NCI-H2347, 72 h; in short: as §2
# NCI-H520 = experiment: Antiproliferative activity against human NCI-H520 cells assessed as inhibition of cell proliferation incubated for 3 days by CellTiter-Glo Luminescent Cell Viability Assay; format: functional, cell-based; conditions: NCI-H520, 72 h; in short: as §2
# NCI-H1395 = experiment: Antiproliferative activity against human NCI-H1395 cells assessed as inhibition of cell proliferation incubated for 3 days by CellTiter-Glo Luminescent Cell Viability Assay; format: functional, cell-based; conditions: NCI-H1395, 72 h; in short: as §1
# Calu-6 = experiment: Antiproliferative activity against human Calu-6 cells assessed as inhibition of cell proliferation incubated for 3 days by CellTiter-Glo Luminescent Cell Viability Assay; format: functional, cell-based; conditions: Calu-6, 72 h; in short: as §1
# MIA PaCa-2 = experiment: Antiproliferative activity against human MIA PaCa-2 cells assessed as inhibition of cell proliferation incubated for 3 days by CellTiter-Glo Luminescent Cell Viability Assay; format: functional, cell-based; conditions: MIA PaCa-2, 72 h
# In short: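 Cancer cell lines seeded in 384-well plates on day 1; compound added on day 2 and incubated 3 days. On day 5 media aspirated and viable cells quantified by ATP content using CellTiter-Glo luminescence; dose-dependent proliferation effects determined.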
# HPAF-II = experiment: Antiproliferative activity against human HPAF-II cells assessed as inhibition of cell proliferation incubated for 3 days by CellTiter-Glo Luminescent Cell Viability Assay; format: functional, cell-based; conditions: 72 h; in short: as §1
# DAN-G = experiment: Antiproliferative activity against human DAN-G cells assessed as inhibition of cell proliferation incubated for 3 days by CellTiter-Glo Luminescent Cell Viability Assay; format: functional, cell-based; conditions: 72 h; in short: as §1
# Panc 02.03 = experiment: Antiproliferative activity against human Panc 02.03 cells assessed as inhibition of cell proliferation incubated for 3 days by CellTiter-Glo Luminescent Cell Viability Assay; format: functional, cell-based; conditions: Panc 02.03, 72 h; in short: as §2
# NCI-H2170 = experiment: Inhibition of anchorage independent cell growth in human NCI-H2170 cells incubated for 6 days by Alamar blue reagent based fluorescence plate reader analysis; format: functional; conditions: NCI-H2170, 144 h
# MCF10 = experiment: Antiproliferative activity against human MCF10 cells assessed as inhibition of cell proliferation incubated for 3 days by CellTiter-Glo Luminescent Cell Viability Assay; format: functional, cell-based; conditions: MCF10, 72 h; in short: as §1
# HCC38 = experiment: Antiproliferative activity against human HCC38 cells assessed as inhibition of cell proliferation incubated for 3 days by CellTiter-Glo Luminescent Cell Viability Assay; format: functional, cell-based; conditions: HCC38, 72 h; in short: as §1
# MDA-MB-157 = experiment: Antiproliferative activity against human MDA-MB-157 cells assessed as inhibition of cell proliferation incubated for 3 days by CellTiter-Glo Luminescent Cell Viability Assay; format: functional, cell-based; conditions: MDA-MB-157, 72 h; in short: as §1
# [2] = biological target: Protein kinase C theta type (Homo sapiens, UniProt Q04759); experiment: Inhibition of human PKCtheta in presence of ATP relative to control; conditions: concentration not given here
# [3] = biological target: Tyrosine-protein kinase Fyn (Homo sapiens, UniProt P06241); experiment: Inhibition of human FYN assessed as inhibition constant in presence of ATP
# [4] = biological target: Protein kinase C beta type (Homo sapiens, UniProt P05771); experiment: Inhibition of human PKCbeta1 assessed as inhibition constant in presence of ATP
# [5] = biological target: T1, Protein kinase C gamma type (Homo sapiens, UniProt P05129); experiment: Inhibition of human PKCgamma in presence of ATP
# [6] = biological target: Tyrosine-protein kinase Yes (Homo sapiens, UniProt P07947); experiment: Inhibition of human YES1 in presence of ATP by cellular assay
# [7] = biological target: T1, Protein kinase C gamma type; experiment: Inhibition of human PKCgamma in presence of ATP by cellular assay
# HCT-116 [8] = experiment: Induction of cell cycle arrest in human HCT-116 cells assessed as accumulation of cells at S phase at 100 nM measured after 48 hrs by fluorescence activated cell sorter analysis (reference value: 26.15%); format: functional
# [9] = Inhibition of YFP/YFP variant coding sequence fused ARF1/gamma-COP (unknown origin) expressed in HEK293 cells incubated for 8 to 24 hrs by fluorescence based analysis; format: cell-based, Homo sapiens
# [10] = biological target: Tumour suppressor p53/oncoprotein Mdm2 (Homo sapiens, UniProt P04637+Q00987); experiment: Inhibition of YFP/YFP variant coding sequence fused p53/Mdm2 (unknown origin) expressed in HEK293 cells incubated for 8 to 24 hrs by fluorescence based analysis; format: cell-based
# HCT-116 [11] = experiment: Downregulation of camptothecin-induced p21 waf1/cip1 level in human HCT-116 cells at 1 uM preincubated with compound for 15 mins followed by camptothecin stimulation and measured after 20 hrs by Western blot analysis; format: functional, cell-based; conditions: time 20.25 hrs
# COLO 205 = experiment: Antitumor activity against human COLO 205 cells xenografted in nude mouse assessed as tumor growth inhibition at 20 mg/kg, po administered once daily for 9 to 18 days relative to control; format: functional; conditions: time 9-18 day, read-out: TGI
# In short: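 Tumor cells were implanted s.c. into the right flank of female nu/nu nude mice aged 6–8 weeks. Animals were randomized into treatment groups once tumors were established (example: day 8 postimplant, about 170 mm3, animals >22 g). Compound in 0.5% methylcellulose was given by oral gavage. Tumors were measured with calipers two to three times per week.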
# [12] = Drug exposure in nude mouse xenografted with human HCT-116 cells at 1.1 to 3.3 mg/kg, sc administered for 6 days; format: ADME, organism-based; conditions: in vivo, dose 1.1-3.3 mg/kg, time 6 day, read-out: Drug uptake
# HCT-116 [13] = experiment: Antitumor activity against human HCT-116 cells xenografted in nude mouse assessed as reduction in total Myc level at 15 to 150 mg/kg/day administered via pump for 18 hrs by Reverse-Phase protein array analysis; format: functional, organism-based; conditions: dose 15-150 mg/kg/day
# [14] = biological target: T2, Serine/threonine-protein kinase PAK 4 (Homo sapiens, UniProt O96013); conditions: dose 50.0 µM
# [15] = biological target: T2, Serine/threonine-protein kinase PAK 4
# T2 sequence (O96013 whole entry, looked up): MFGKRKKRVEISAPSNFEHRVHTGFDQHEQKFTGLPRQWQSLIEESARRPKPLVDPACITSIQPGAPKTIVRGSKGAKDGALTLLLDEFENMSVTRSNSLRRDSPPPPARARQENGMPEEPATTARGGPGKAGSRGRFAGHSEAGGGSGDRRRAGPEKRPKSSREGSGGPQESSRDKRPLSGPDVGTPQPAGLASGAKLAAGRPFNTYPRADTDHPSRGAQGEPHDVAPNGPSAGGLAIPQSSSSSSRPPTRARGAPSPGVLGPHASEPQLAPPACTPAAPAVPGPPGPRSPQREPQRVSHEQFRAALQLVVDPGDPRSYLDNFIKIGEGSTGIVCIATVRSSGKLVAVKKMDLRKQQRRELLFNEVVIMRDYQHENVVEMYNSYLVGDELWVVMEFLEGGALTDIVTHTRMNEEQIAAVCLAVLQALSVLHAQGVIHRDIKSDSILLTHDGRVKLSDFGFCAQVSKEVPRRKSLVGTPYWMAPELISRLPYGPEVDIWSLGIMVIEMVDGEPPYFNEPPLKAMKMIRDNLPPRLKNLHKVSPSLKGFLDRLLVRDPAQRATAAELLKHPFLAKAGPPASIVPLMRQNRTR
# Chain of Tumour suppressor p53/oncoprotein Mdm2 (P04637 whole entry, looked up, stated change not applied, the tested form may be a part): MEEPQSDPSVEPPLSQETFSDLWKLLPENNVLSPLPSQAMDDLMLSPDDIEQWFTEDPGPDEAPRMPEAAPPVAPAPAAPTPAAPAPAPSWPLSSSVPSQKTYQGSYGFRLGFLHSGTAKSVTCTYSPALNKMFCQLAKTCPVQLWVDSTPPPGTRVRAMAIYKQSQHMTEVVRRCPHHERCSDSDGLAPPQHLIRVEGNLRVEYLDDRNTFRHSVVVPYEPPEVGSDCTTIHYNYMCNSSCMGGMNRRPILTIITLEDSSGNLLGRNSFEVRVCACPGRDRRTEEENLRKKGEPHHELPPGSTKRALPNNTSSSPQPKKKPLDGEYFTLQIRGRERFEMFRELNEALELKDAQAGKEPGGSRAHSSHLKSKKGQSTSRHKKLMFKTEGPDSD
# Chain of Tumour suppressor p53/oncoprotein Mdm2 (Q00987 whole entry, looked up, stated change not applied, the tested form may be a part): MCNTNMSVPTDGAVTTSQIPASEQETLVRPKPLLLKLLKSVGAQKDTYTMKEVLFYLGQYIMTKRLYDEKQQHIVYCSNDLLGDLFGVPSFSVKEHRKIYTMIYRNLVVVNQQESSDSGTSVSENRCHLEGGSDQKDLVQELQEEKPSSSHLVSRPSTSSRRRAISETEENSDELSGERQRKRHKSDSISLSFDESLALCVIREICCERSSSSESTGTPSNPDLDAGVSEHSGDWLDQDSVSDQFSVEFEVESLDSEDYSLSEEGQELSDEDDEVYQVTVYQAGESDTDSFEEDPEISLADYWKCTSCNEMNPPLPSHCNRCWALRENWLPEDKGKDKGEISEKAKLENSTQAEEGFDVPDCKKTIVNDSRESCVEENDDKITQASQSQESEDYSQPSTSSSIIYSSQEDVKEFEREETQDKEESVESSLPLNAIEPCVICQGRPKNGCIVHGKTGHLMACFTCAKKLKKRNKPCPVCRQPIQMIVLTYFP
# Chain of Protein kinase C beta type (P05771 whole entry): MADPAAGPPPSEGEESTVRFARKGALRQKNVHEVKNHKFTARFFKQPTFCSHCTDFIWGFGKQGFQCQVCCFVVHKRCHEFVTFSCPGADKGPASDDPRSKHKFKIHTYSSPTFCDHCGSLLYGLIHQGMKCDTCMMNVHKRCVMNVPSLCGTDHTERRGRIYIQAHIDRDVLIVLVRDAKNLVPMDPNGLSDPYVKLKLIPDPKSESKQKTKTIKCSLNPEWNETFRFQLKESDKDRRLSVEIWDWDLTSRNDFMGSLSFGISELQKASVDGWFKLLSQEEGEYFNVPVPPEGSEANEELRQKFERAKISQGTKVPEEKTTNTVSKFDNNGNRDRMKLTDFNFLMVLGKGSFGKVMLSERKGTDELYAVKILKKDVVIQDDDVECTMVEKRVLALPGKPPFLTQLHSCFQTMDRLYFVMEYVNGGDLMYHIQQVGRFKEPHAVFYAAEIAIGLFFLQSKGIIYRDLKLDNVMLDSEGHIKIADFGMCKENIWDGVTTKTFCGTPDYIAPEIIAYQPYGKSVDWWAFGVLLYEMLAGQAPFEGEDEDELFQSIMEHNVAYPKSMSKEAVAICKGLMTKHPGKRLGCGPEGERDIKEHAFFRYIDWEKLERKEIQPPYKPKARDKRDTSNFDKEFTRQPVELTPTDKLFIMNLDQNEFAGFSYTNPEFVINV
# Chain of Tyrosine-protein kinase Yes (P07947 whole entry): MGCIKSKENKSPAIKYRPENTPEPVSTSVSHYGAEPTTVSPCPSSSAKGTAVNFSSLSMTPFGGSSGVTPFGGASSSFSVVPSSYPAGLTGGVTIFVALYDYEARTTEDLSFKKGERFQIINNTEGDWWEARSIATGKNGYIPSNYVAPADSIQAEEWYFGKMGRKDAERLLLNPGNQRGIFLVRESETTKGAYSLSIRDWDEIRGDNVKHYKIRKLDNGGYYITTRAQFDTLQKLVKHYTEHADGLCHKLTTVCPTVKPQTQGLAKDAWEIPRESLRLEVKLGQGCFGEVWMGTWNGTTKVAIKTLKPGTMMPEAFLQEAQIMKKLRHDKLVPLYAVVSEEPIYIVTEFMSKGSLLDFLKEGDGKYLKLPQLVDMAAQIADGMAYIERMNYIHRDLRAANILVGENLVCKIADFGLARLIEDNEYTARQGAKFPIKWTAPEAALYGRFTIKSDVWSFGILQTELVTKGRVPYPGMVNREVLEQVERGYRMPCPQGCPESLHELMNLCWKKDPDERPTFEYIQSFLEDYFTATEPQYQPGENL
# Chain of Tyrosine-protein kinase Fyn (P06241 whole entry): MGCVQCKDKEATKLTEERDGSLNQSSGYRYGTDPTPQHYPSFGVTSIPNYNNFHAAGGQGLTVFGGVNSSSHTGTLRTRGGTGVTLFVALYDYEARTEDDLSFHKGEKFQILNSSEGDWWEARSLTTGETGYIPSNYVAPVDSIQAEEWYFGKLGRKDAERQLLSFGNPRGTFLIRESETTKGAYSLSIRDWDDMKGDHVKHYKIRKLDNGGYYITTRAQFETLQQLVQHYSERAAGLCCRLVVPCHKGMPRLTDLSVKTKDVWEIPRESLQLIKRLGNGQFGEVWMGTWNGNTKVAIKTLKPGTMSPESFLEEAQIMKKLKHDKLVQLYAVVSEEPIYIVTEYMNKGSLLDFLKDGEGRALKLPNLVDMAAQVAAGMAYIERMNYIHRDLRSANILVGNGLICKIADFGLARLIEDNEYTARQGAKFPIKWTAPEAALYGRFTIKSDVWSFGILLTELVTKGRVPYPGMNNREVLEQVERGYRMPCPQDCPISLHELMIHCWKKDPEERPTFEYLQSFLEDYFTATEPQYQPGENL
# Chain of Protein kinase C theta type (Q04759 whole entry, looked up): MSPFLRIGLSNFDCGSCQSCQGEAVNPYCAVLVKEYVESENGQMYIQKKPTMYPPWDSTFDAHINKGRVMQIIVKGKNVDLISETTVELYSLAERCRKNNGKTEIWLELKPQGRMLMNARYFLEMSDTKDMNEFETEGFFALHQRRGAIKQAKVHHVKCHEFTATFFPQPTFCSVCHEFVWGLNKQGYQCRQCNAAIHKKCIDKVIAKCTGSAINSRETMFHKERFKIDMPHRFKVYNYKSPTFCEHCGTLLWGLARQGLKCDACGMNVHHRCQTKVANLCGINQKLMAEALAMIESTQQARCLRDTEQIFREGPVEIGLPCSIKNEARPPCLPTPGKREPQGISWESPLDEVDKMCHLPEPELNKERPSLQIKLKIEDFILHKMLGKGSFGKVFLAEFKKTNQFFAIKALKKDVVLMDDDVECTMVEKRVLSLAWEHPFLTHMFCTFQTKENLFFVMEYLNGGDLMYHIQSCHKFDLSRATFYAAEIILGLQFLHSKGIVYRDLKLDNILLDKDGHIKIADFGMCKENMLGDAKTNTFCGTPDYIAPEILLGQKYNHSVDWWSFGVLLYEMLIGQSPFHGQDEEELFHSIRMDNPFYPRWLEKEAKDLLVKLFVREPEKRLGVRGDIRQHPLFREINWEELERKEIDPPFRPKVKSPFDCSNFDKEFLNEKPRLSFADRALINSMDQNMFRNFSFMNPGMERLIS
smiles,measurement,setting,value
Cc1nc(Nc2n[nH]c3c2CN(C(=O)N[C@H](CN(C)C)c2ccccc2)C3(C)C)c2sccc2n1 [PF-03758309],pIC50,HCT-116 [1],8.62
same,pIC50,NCI-H716,7.96
same,pIC50,NCI-H526,8.85
same,pIC50,NCI-H2347,8.70
same,pIC50,NCI-H520,8.25
same,pIC50,NCI-H1395,8.19
same,pIC50,Calu-6,8.14
same,pIC50,MIA PaCa-2,7.77
same,pIC50,HPAF-II,6.29
same,pIC50,DAN-G,6.29
same,pIC50,Panc 02.03,6.27
same,pIC50,NCI-H2170,8.22
same,pIC50,MCF10,9.68
same,pIC50,HCC38,9.28
same,pIC50,MDA-MB-157,6.84
same,inhibition,[2],98%
same,pKi,[3],7.59
same,pKi,[4],6.73
same,pIC50,[5],7.23
same,pIC50,[6],6.21
same,pIC50,[7],5.32
same,Activity,HCT-116 [8],14.37%
same,pIC50,[9],8.10
same,pIC50,[10],8.25
same,Activity,HCT-116 [11],Active
same,inhibition in vivo at 20 mg/kg,COLO 205,106%
same,concentration at 144 h,[12],0.14 nM
same,Activity,HCT-116 [13],Active
same,TdeltaS,[14],6.7 kcal/mol
same,T1/2,[15],1.13 min
